Measured values published in ChEMBL document CHEMBL3739416, “Discovery of a marine-derived bis-indole alkaloid fascaplysin, as a new class of potent P-glycoprotein inducer and establishment of its structure-activity relationship” (Eur J Med Chem, 2016).
Calls of active or inactive are those of the source. The rule behind the calls is not given here.

Tests used:
LS180 [1] = test: Induction of P-glycoprotein in human LS180 cells assessed as accumulation of intracellular rhodamine-123 at 5 uM after 48 hrs by fluorescence assay; assay type: cell-based
Procedure, shortened: (§1)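 LS-180 colorectal cells, seeded at 2 × 10⁴ per well, were grown 24 h and then exposed to compound for 48 h, with 0.1% final DMSO. Rifampicin at 10 µM served as the reference inducer. Cells were held in HANKS buffer for 40 min, then loaded with Rh123 for 90 min and washed four times in cold PBS. Lysis was 1 h in 0.1% Triton X-100/0.2 N NaOH. Read-out was intracellular Rh123 per total protein, expressed as % of untreated control. Values are the mean ± SD of three experiments.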

[2] = Cytotoxicity against human LS180 cells assessed as cell viability at 10 uM after 48 hrs by MTT assay relative to control; assay type: cell-based; settings: read-out: Activity
Procedure, shortened: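 LS-180 cells were seeded at 1 × 10⁴ per well, allowed 24 h, then treated with compound. MTT dye was added 4 h before the end. Formazan was dissolved in DMSO and absorbance read at 570 nm. Viability was expressed relative to the untreated control, taken as 100%.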

LS180 [3] = test: Induction of P-glycoprotein in human LS180 cells assessed as accumulation of intracellular rhodamine-123 at 1 uM after 48 hrs by fluorescence assay relative to control; assay type: cell-based; procedure, shortened: as §1
[4] = Thermodynamic aqueous solubility of the compound in stimulated intestinal fluid; assay type: ADME; settings: simulated intestinal fluid; read-out: Therm_solubility
[5] = Thermodynamic aqueous solubility of the compound in water; assay type: physicochemical; settings: read-out: Therm_solubility
LS180 [6] = test: Induction of P-glycoprotein in human LS180 cells assessed as accumulation of intracellular rhodamine-123 at 250 nM after 48 hrs by fluorescence assay relative to control; assay type: cell-based; procedure, shortened: as §1
[7] = Thermodynamic aqueous solubility of the compound in stimulated gastric fluid; assay type: ADME; settings: simulated gastric fluid; read-out: Therm_solubility
LS180 [8] = test: Induction of P-glycoprotein in human LS180 cells assessed as accumulation of intracellular rhodamine-123 at 500 nM after 48 hrs by fluorescence assay relative to control; assay type: cell-based; procedure, shortened: as §1
LS180 [9] = test: Induction of P-glycoprotein in human LS180 cells assessed as accumulation of intracellular rhodamine-123 at 62.5 nM after 48 hrs by fluorescence assay relative to control; assay type: cell-based; procedure, shortened: as §1
[10] = Thermodynamic aqueous solubility of the compound in phosphate buffer saline; assay type: physicochemical; settings: read-out: Therm_solubility
LS180 [11] = test: Induction of P-glycoprotein in human LS180 cells assessed as accumulation of intracellular rhodamine-123 at 125 nM after 48 hrs by fluorescence assay relative to control; assay type: cell-based; procedure, shortened: as §1
LS180 [12] = test: Induction of P-glycoprotein expression in human LS180 cells at 1 uM by Western blot analysis relative to control; assay type: cell-based
[13] = Cytotoxicity against HGF cells assessed as cell viability after 48 hrs by MTT assay; assay type: cell-based; settings: Homo sapiens
Procedure, shortened: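 Normal human gingival fibroblasts grown in MEM with 1% non-essential amino acids, 10% FCS, penicillin G and streptomycin at 37 °C, 5% CO2. Seeded at 1 × 10⁴ cells/well for 24 h, then compound-treated. MTT added 4 h before the end, formazan dissolved in DMSO, absorbance read at 570 nm. Viability expressed relative to untreated control set as 100%.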

LS180 [14] = test: Induction of P-glycoprotein in human LS180 cells assessed as accumulation of intracellular rhodamine-123 at 10 uM after 48 hrs by fluorescence assay relative to control; assay type: cell-based; procedure, shortened: as §1

| Compound | Activity (LS180 [1]) | viability at 48 h, 10 µM [2] | Activity (LS180 [3]) | other results |
| --- | --- | --- | --- | --- |
| O=[N+]([O-])c1ccc(CN2CCc3c([nH]c4ccccc34)C2)o1 | inactive |  |  |  |
| O=C(c1cc(F)c(F)cc1Cl)c1nccc2c1[nH]c1ccccc12 |  | 81.9% | 112% |  |
| C[n+]1ccc2c([nH]c3ccccc32)c1C(=O)c1ccc(C(F)(F)F)cc1 |  | 75.7% | 78.5% |  |
| O=C(c1c(F)cccc1Cl)c1nccc2c1[nH]c1ccccc12 |  | 60.1% | 89.6% |  |
| O=C(c1ccccc1)c1nccc2c1[nH]c1ccccc12 |  | 67.5% | 94.6% |  |
| c1ccc2cc(CN3CCc4c([nH]c5ccccc45)C3)ccc2c1 | inactive |  |  |  |
| O=C(c1ccc2ccccc2n1)N1CCc2c([nH]c3ccccc23)C1 | inactive |  |  |  |
| C[n+]1ccc2c([nH]c3ccccc32)c1C(=O)c1ccccc1F |  | 69.8% | 79% |  |
| O=C1c2cc(F)c(Cl)cc2-[n+]2ccc3c([nH]c4ccccc43)c21 |  | 36.8% | 55.5% |  |
| O=C(c1cc(Cl)ccc1Cl)c1nccc2c1[nH]c1ccccc12 |  | 69.6% | 103% |  |
| C[n+]1ccc2c([nH]c3ccccc32)c1C(=O)c1ccccc1Cl |  | 69.7% | 71.4% |  |
| O=C(c1c[nH]c2ccccc12)N1CCc2c([nH]c3ccccc23)C1 | inactive |  |  |  |
| Cc1noc(C)c1CN1CCc2c([nH]c3ccccc23)C1 | inactive |  |  |  |
| O=C(c1ccc([N+](=O)[O-])s1)N1CCc2c([nH]c3ccccc23)C1 | inactive |  |  |  |
| O=C(c1ccccc1Br)c1nccc2c1[nH]c1ccccc12 |  | 80.3% | 105% |  |
| O=C(c1ccc(Cl)cc1Cl)c1nccc2c1[nH]c1ccccc12 |  | 98.8% | 97.3% |  |
| O=C1c2c(Cl)cccc2-[n+]2ccc3c([nH]c4ccccc43)c21 |  | 63.4% | 59.2% |  |
| O=C(c1ccc(Br)o1)N1CCc2c([nH]c3ccccc23)C1 | inactive |  |  |  |
| O=C(c1cc(F)c(Cl)cc1Cl)c1nccc2c1[nH]c1ccccc12 |  | 92.4% | 106% |  |
| O=C1c2cc(Cl)ccc2-[n+]2ccc3c([nH]c4ccccc43)c21 |  | 67.9% | 58.7% |  |
| COc1ccc(C(=O)c2nccc3c2[nH]c2ccccc23)c(OC)c1 |  | 82.2% | 108% |  |
| O=C(c1ccc(Cl)c(Cl)c1Cl)c1nccc2c1[nH]c1ccccc12 |  | 84.9% | 104% |  |
| O=C1c2cc(F)c(F)cc2-[n+]2ccc3c([nH]c4ccccc43)c21.[Cl-] |  | 63.5% | 49.6% | solubility thermodynamic [4]: < 5 µg/mL; solubility thermodynamic [5]: > 1500 µg/mL; Activity (LS180 [6]): 35.3%; solubility thermodynamic [7]: 80 µg/mL; Activity (LS180 [8]): 30.6%; Activity (LS180 [9]): 35.5%; solubility thermodynamic [10]: 80 µg/mL; Activity (LS180 [11]): 33.8%; fold change (FC) (LS180 [12]): 4 |
| O=C(c1ccccc1Cl)c1nccc2c1[nH]c1ccccc12 |  | 89.4% | 105% |  |
| O=C(c1cnccn1)N1CCc2c([nH]c3ccccc23)C1 | inactive |  |  |  |

| Compound | Activity (LS180 [1]) | viability at 48 h, 10 µM [2] | Activity (LS180 [3]) | other results |
| --- | --- | --- | --- | --- |
| O=C(N1CCOCC1)N1CCc2c([nH]c3ccccc23)C1 | inactive |  |  |  |
| c1ccc2c3c([nH]c2c1)CN(Cc1ccncc1)CC3 | inactive |  |  |  |
| C[n+]1ccc2c([nH]c3ccccc32)c1C(=O)c1ccccc1 |  | 77.5% | 75.2% |  |
| O=C1c2ccc(Cl)c(Cl)c2-[n+]2ccc3c([nH]c4ccccc43)c21 |  | 57.4% | 57.8% |  |
| O=C(c1ccc(C(F)(F)F)cc1)c1nccc2c1[nH]c1ccccc12 |  | 106% | 107% |  |
| CN1CCN(C(=O)N2CCc3c([nH]c4ccccc34)C2)CC1 | inactive |  |  |  |
| O=C(c1ccc(-c2cc(C(F)(F)F)ccc2Cl)o1)N1CCc2c([nH]c3ccccc23)C1 | inactive |  |  |  |
| O=C(c1cc2ccccc2o1)N1CCc2c([nH]c3ccccc23)C1 | inactive |  |  |  |
| O=C(c1ccc(-c2ccccc2)cc1)N1CCc2c([nH]c3ccccc23)C1 | inactive |  |  |  |
| O=C1c2ccccc2-[n+]2ccc3c([nH]c4ccccc43)c21.[Cl-] [FASCAPLYSIN CHLORIDE] |  | 57.5% | 57.6% | solubility thermodynamic [4]: > 1500 µg/mL; solubility thermodynamic [5]: > 1500 µg/mL; Activity (LS180 [6]): 43.7%; solubility thermodynamic [7]: > 1500 µg/mL; Activity (LS180 [8]): 34.5%; Activity (LS180 [9]): 42.9%; solubility thermodynamic [10]: > 1500 µg/mL; Activity (LS180 [11]): 39.3%; IC50 [13]: 4 µM |
| O=C(c1ccccc1F)c1nccc2c1[nH]c1ccccc12 |  | 98.4% | 101% |  |
| c1ccc2[nH]c(CN3CCc4c([nH]c5ccccc45)C3)nc2c1 | inactive |  |  |  |
| O=C(c1ccc(-c2cccc([N+](=O)[O-])c2)o1)N1CCc2c([nH]c3ccccc23)C1 | inactive |  |  |  |
| Cc1ccsc1C(=O)N1CCc2c([nH]c3ccccc23)C1 | inactive |  |  |  |
| CO[C@H]1/C=C/O[C@@]2(C)Oc3c(C)c(O)c4c(O)c(c(/C=N/N5CCN(C)CC5)c(O)c4c3C2=O)NC(=O)/C(C)=C\C=C\[C@H](C)[C@H](O)[C@@H](C)[C@@H](O)[C@@H](C)[C@H](OC(C)=O)[C@@H]1C |  |  |  | Activity (LS180 [14]): 67.1% |
| C[n+]1ccc2c([nH]c3ccccc32)c1C(=O)c1ccccc1Br.[I-] |  | 69.1% | 70.1% | solubility thermodynamic [4]: 800 µg/mL; solubility thermodynamic [5]: 800 µg/mL; Activity (LS180 [6]): 42.3%; solubility thermodynamic [7]: 800 µg/mL; Activity (LS180 [8]): 33.6%; Activity (LS180 [9]): 80%; solubility thermodynamic [10]: 800 µg/mL; Activity (LS180 [11]): 41.8%; fold change (FC) (LS180 [12]): 8 |
| O=C(c1c[nH]c2ccccc12)c1nccc2c1[nH]c1ccccc12 |  | 78.7% | 99.4% |  |
| Cc1ncsc1C(=O)N1CCc2c([nH]c3ccccc23)C1 | inactive |  |  |  |
| C[n+]1ccc2c([nH]c3ccccc32)c1C(=O)c1c[nH]c2ccccc12 |  | 69.1% | 77.6% |  |
| c1ccc2c(CN3CCc4c([nH]c5ccccc45)C3)c3ccccc3cc2c1 | inactive |  |  |  |
| c1ccc2nc(CN3CCc4c([nH]c5ccccc45)C3)ccc2c1 | inactive |  |  |  |
| O=C1NCCN1C(=O)N1CCc2c([nH]c3ccccc23)C1 | inactive |  |  |  |
| O=C1c2ccc(Cl)cc2-[n+]2ccc3c([nH]c4ccccc43)c21 |  | 66.2% | 57.1% |  |
| Clc1ccc(CN2CCc3c([nH]c4ccccc34)C2)s1 | inactive |  |  |  |
